{"source": "ChEMBL document CHEMBL3399968", "about": "“Diarylsulfonamides and their bioisosteres as dual inhibitors of alkaline phosphatase and carbonic anhydrase: Structure activity relationship and molecular modelling studies” (Bioorg Med Chem, 2015)", "key": {"[1]": {"biological_target": "T1, Alkaline phosphatase, tissue-nonspecific isozyme (Bos taurus, UniProt P09487)", "T1 sequence (P09487 whole entry)": "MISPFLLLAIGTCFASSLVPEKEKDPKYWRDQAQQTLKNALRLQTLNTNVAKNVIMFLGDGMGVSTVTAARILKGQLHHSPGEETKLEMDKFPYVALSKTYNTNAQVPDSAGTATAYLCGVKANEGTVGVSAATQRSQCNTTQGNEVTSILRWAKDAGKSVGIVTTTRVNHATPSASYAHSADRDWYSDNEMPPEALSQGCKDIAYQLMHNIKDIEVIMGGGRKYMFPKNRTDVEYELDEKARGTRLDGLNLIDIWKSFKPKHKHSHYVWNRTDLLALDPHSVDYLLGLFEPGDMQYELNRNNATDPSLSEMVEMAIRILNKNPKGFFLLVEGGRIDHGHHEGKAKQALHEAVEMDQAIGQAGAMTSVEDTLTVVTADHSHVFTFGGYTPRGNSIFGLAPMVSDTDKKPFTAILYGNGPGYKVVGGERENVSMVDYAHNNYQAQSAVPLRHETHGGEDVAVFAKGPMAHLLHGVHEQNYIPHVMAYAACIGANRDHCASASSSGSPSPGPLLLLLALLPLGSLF", "assay": "Inhibition of bovine kidney non-specific alkaline phosphatase using CDP-star chemiluminescent substrate assessed as change in luminescence by spectrophotometric method; call rule not given here"}, "[2]": {"biological_target": "Intestinal-type alkaline phosphatase (Bos taurus, UniProt P19111)", "sequence (P19111 whole entry)": "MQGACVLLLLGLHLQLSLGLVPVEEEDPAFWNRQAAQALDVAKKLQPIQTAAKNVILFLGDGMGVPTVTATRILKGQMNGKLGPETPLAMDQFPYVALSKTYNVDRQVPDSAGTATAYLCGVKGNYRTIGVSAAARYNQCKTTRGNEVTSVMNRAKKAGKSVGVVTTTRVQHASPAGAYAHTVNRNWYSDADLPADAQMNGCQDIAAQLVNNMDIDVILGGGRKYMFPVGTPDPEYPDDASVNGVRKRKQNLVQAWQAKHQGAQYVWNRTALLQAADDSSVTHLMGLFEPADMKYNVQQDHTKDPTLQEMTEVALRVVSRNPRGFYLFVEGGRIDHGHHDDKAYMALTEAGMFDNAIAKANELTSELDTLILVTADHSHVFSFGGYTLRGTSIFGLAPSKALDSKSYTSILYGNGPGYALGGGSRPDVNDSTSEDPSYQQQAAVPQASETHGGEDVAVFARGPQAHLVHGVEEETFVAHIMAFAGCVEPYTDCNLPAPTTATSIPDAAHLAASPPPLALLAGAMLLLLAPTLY", "assay": "Inhibition of calf intestinal alkaline phosphatase using CDP-star chemiluminescent substrate assessed as change in luminescence by spectrophotometric method"}, "[3]": {"biological_target": "Carbonic anhydrase 2 (Bos taurus, UniProt P00921)", "sequence (P00921 whole entry)": "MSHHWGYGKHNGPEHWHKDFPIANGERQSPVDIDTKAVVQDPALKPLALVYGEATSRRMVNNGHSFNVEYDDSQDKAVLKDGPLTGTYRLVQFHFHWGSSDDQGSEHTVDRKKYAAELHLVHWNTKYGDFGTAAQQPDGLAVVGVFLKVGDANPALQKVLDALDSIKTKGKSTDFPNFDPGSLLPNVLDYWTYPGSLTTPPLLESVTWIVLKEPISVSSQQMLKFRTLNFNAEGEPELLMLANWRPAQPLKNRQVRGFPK", "assay": "Inhibition of bovine carbonic anhydrase 2 assessed as hydrolysis of p-nitrophenyl acetate after 30 mins by spectrophotometric method"}, "[4]": {"biological_target": "Carbonic anhydrase 2 (Bos taurus) (UniProt P00921)", "sequence (P00921 2-260 limits assumed)": "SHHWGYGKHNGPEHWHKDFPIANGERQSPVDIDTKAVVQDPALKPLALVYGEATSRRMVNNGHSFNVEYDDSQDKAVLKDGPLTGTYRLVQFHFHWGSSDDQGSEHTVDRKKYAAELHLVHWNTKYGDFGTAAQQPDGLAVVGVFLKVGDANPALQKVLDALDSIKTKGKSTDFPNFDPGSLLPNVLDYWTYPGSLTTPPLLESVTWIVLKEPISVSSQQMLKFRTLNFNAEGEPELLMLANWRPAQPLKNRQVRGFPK", "assay": "Inhibition of bovine carbonic anhydrase 2 assessed as hydrolysis of p-nitrophenyl acetate at 0.5 mM after 30 mins by spectrophotometric method", "how_it_was_run": "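Bovine CA (50 U/well) in 50 mM Tris-sulfate pH 7.6 with 0.1 mM ZnCl2; compound at 0.5 mM in 1% DMSO; pre-incubated 10 min at 25 °C, pre-read at 348 nm; p-nitrophenyl acetate added to 0.6 mM final; 30 min at 25 °C, read at 348 nm.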"}, "[5]": {"biological_target": "T2, Alkaline phosphatase, tissue-nonspecific isozyme (Bos taurus) (UniProt P09487)", "T2 sequence (whole entry)": "T1 sequence (P09487 whole entry)", "assay": "Inhibition of bovine kidney non-specific alkaline phosphatase using CDP-star chemiluminescent substrate assessed as change in luminescence at 0.2 mM by spectrophotometric method", "how_it_was_run": "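Buffer: 8 M DEA pH 9.8, 2.5 mM MgCl2, 0.05 mM ZnCl2. Compound 0.2 mM, final DMSO 1% (v/v), with TNAP (1:800 dilution, 0.8 units/mL); pre-incubated 3–5 min at 37 °C, luminescence pre-read; CDP-star added to 110 µM final; 15 min at 37 °C, after-read. Percent inhibition vs uninhibited control; levamisole 2 mM per well as positive control.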"}}}
{"smiles": "Cc1ccc(S(=O)(=O)NCCc2ccc(S(N)(=O)=O)cc2)cc1", "values": [{"measurement": "IC50", "setting": "[1]", "value": 41200, "unit": "nM"}, {"measurement": "Ki", "setting": "[1]", "value": 17600, "unit": "nM"}, {"measurement": "IC50", "setting": "[2]", "value": 2960, "unit": "nM"}, {"measurement": "IC50", "setting": "[3]; read-out: IC50", "value": 241, "unit": "nM"}]}
{"smiles": "NS(=O)(=O)c1ccc(CNC(=O)c2ccccc2)cc1", "values": [{"measurement": "IC50", "setting": "[1]", "value": 2870, "unit": "nM"}, {"measurement": "Ki", "setting": "[1]", "value": 918, "unit": "nM"}, {"measurement": "IC50", "setting": "[2]", "value": 4450, "unit": "nM"}, {"measurement": "IC50", "setting": "[3]; read-out: IC50", "value": 691, "unit": "nM"}]}
{"smiles": "Cc1ccc(S(=O)(=O)Nc2ccc(S(N)(=O)=O)cc2)cc1", "values": [{"measurement": "IC50", "setting": "[1]", "value": 222000, "unit": "nM"}, {"measurement": "Ki", "setting": "[1]", "value": 91900, "unit": "nM"}, {"measurement": "IC50", "setting": "[2]", "value": 14500, "unit": "nM"}, {"measurement": "IC50", "setting": "[3]; read-out: IC50", "value": 57, "unit": "nM"}]}
{"smiles": "CCOc1ccc(NS(=O)(=O)c2ccc(C)cc2)cc1", "values": [{"measurement": "IC50", "setting": "[1]", "value": 310, "unit": "nM"}, {"measurement": "Ki", "setting": "[1]", "value": 128, "unit": "nM"}, {"measurement": "IC50", "setting": "[2]", "value": 30100, "unit": "nM"}, {"measurement": "IC50", "setting": "[3]", "value": "Not Active"}]}
{"smiles": "NS(=O)(=O)c1ccc(CNC(=O)c2ccc(F)cc2)cc1", "values": [{"measurement": "IC50", "setting": "[1]", "value": 613, "unit": "nM"}, {"measurement": "Ki", "setting": "[1]", "value": 299, "unit": "nM"}, {"measurement": "IC50", "setting": "[2]", "value": 1180, "unit": "nM"}, {"measurement": "IC50", "setting": "[3]; read-out: IC50", "value": 821, "unit": "nM"}]}
{"smiles": "NS(=O)(=O)c1ccc(NC(=O)c2ccccc2)cc1", "values": [{"measurement": "IC50", "setting": "[1]", "value": 70100, "unit": "nM"}, {"measurement": "Ki", "setting": "[1]", "value": 16600, "unit": "nM"}, {"measurement": "IC50", "setting": "[2]", "value": 3050, "unit": "nM"}, {"measurement": "inhibition", "setting": "[4]", "value": 48.4, "unit": "%"}]}
{"smiles": "NS(=O)(=O)c1ccc(CCNC(=O)c2ccccc2)cc1", "values": [{"measurement": "IC50", "setting": "[1]", "value": 10300, "unit": "nM"}, {"measurement": "Ki", "setting": "[1]", "value": 3960, "unit": "nM"}, {"measurement": "IC50", "setting": "[2]", "value": 429, "unit": "nM"}, {"measurement": "IC50", "setting": "[3]; read-out: IC50", "value": 544, "unit": "nM"}]}
{"smiles": "CCOc1ccc(NS(=O)(=O)c2ccc(F)cc2)cc1", "values": [{"measurement": "inhibition", "setting": "[5]", "value": 39.5, "unit": "%"}, {"measurement": "IC50", "setting": "[2]", "value": 720, "unit": "nM"}, {"measurement": "IC50", "setting": "[3]", "value": "Not Active"}]}
{"smiles": "NS(=O)(=O)c1cccc(NS(=O)(=O)c2ccc(F)cc2)c1", "values": [{"measurement": "IC50", "setting": "[1]", "value": 150, "unit": "nM"}, {"measurement": "Ki", "setting": "[1]", "value": 60, "unit": "nM"}, {"measurement": "IC50", "setting": "[2]", "value": 1270, "unit": "nM"}, {"measurement": "IC50", "setting": "[3]; read-out: IC50", "value": 100, "unit": "nM"}]}
{"smiles": "Cc1ccc(S(=O)(=O)Nc2ccccc2)cc1", "values": [{"measurement": "IC50", "setting": "[1]", "value": 180, "unit": "nM"}, {"measurement": "Ki", "setting": "[1]", "value": 70, "unit": "nM"}, {"measurement": "IC50", "setting": "[2]", "value": 9150, "unit": "nM"}]}
{"smiles": "c1ccc([C@H]2CN3CCSC3=N2)cc1", "note": "[LEVAMISOLE]", "values": [{"measurement": "Ki", "setting": "[1]", "value": 1810, "unit": "nM"}]}
{"smiles": "Cc1ccc(S(=O)(=O)Nc2cccc(S(N)(=O)=O)c2)cc1", "values": [{"measurement": "IC50", "setting": "[1]", "value": 2240, "unit": "nM"}, {"measurement": "Ki", "setting": "[1]", "value": 950, "unit": "nM"}, {"measurement": "IC50", "setting": "[2]", "value": 8270, "unit": "nM"}, {"measurement": "IC50", "setting": "[3]; read-out: IC50", "value": 152, "unit": "nM"}]}
{"smiles": "Cc1ccc(S(=O)(=O)NCc2ccc(S(N)(=O)=O)cc2)cc1", "values": [{"measurement": "IC50", "setting": "[1]", "value": 115, "unit": "nM"}, {"measurement": "Ki", "setting": "[1]", "value": 50, "unit": "nM"}, {"measurement": "IC50", "setting": "[2]", "value": 140, "unit": "nM"}, {"measurement": "IC50", "setting": "[3]; read-out: IC50", "value": 134, "unit": "nM"}]}
{"smiles": "NS(=O)(=O)c1cccc(NC(=O)c2ccc(F)cc2)c1", "values": [{"measurement": "IC50", "setting": "[1]", "value": 55600, "unit": "nM"}, {"measurement": "Ki", "setting": "[1]", "value": 16200, "unit": "nM"}, {"measurement": "IC50", "setting": "[2]", "value": 9750, "unit": "nM"}, {"measurement": "inhibition", "setting": "[4]", "value": 36.4, "unit": "%"}]}
{"smiles": "NS(=O)(=O)c1ccc(NS(=O)(=O)c2ccc(F)cc2)cc1", "values": [{"measurement": "IC50", "setting": "[1]", "value": 3260, "unit": "nM"}, {"measurement": "Ki", "setting": "[1]", "value": 1390, "unit": "nM"}, {"measurement": "IC50", "setting": "[2]", "value": 1130, "unit": "nM"}, {"measurement": "IC50", "setting": "[3]; read-out: IC50", "value": 100, "unit": "nM"}]}
{"smiles": "NS(=O)(=O)c1ccc(CCNS(=O)(=O)c2ccc(F)cc2)cc1", "values": [{"measurement": "inhibition", "setting": "[5]", "value": 44.1, "unit": "%"}, {"measurement": "IC50", "setting": "[2]", "value": 11700, "unit": "nM"}, {"measurement": "IC50", "setting": "[3]; read-out: IC50", "value": 35, "unit": "nM"}]}
{"smiles": "NS(=O)(=O)c1ccc(CNS(=O)(=O)c2ccc(F)cc2)cc1", "values": [{"measurement": "IC50", "setting": "[1]", "value": 2940, "unit": "nM"}, {"measurement": "Ki", "setting": "[1]", "value": 1250, "unit": "nM"}, {"measurement": "IC50", "setting": "[2]", "value": 1350, "unit": "nM"}, {"measurement": "IC50", "setting": "[3]; read-out: IC50", "value": 215, "unit": "nM"}]}
{"smiles": "NS(=O)(=O)c1ccc(CCNC(=O)c2ccc(F)cc2)cc1", "values": [{"measurement": "IC50", "setting": "[1]", "value": 22500, "unit": "nM"}, {"measurement": "Ki", "setting": "[1]", "value": 4510, "unit": "nM"}, {"measurement": "IC50", "setting": "[2]", "value": 6730, "unit": "nM"}, {"measurement": "IC50", "setting": "[3]; read-out: IC50", "value": 656, "unit": "nM"}]}
{"smiles": "NS(=O)(=O)c1ccc(NC(=O)c2ccc(F)cc2)cc1", "values": [{"measurement": "IC50", "setting": "[1]", "value": 58600, "unit": "nM"}, {"measurement": "Ki", "setting": "[1]", "value": 25100, "unit": "nM"}, {"measurement": "IC50", "setting": "[2]", "value": 5910, "unit": "nM"}, {"measurement": "inhibition", "setting": "[4]", "value": 47.3, "unit": "%"}]}
